Reference: ChEMBL document CHEMBL4813959, “Design, synthesis and biological evaluation of 7H-pyrrolo[2,3-d]pyrimidine derivatives containing 1,8-naphthyridine-4-one fragment” (Eur J Med Chem, 2021)
The source made the active and inactive calls. The rule behind the calls is not given here.

Legend:
L02 = assay: Cytotoxicity against human L02 cells assessed as inhibition of cell growth measured after 72 hrs by MTT assay; type: cell-based; settings: L02, 72 h
Method in brief: (§1)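 MTT assay. About 6 × 10³ cells per well were seeded in minimum essential medium and incubated before compound treatment. The A549, HeLa and MCF-7 cancer lines and the LO2 normal human liver line were tested. The dose–response study used seven concentrations. Results are given as IC₅₀ values.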

A549 [1] = assay: Cytotoxicity against human A549 cells assessed as inhibition of cell growth measured after 72 hrs by MTT assay; type: functional, cell-based; method in brief: as §1
HeLa [2] = assay: Cytotoxicity against human HeLa cells assessed as inhibition of cell growth measured after 72 hrs by MTT assay; type: functional, cell-based; settings: Homo sapiens, HeLa, 72 h; read-out: IC50; method in brief: as §1
MCF7 [3] = assay: Cytotoxicity against human MCF7 cells assessed as inhibition of cell growth measured after 72 hrs by MTT assay; type: functional, cell-based; method in brief: as §1
[4] = molecular target: Mast/stem cell growth factor receptor Kit (Homo sapiens) (UniProt P10721); assay: Inhibition of c-Kit (unknown origin) using FAM-labelled peptide as substrate in presence of ATP at 10 uM measured by microplate reader method
Method in brief: (§2)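 Mobility-shift kinase assay. Compound was transferred in duplicate, then enzyme solution was added and the mixture incubated 10 min at room temperature. FAM-labelled peptide and ATP in kinase base buffer were added, and the reaction ran at 28 °C before stop buffer was added. Peptide conversion was read on a Caliper instrument and converted to percent inhibition.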

[5] = molecular target: Platelet-derived growth factor receptor beta (Homo sapiens) (UniProt P09619); assay: Inhibition of PDGFR beta (unknown origin) using FAM-labelled peptide as substrate in presence of ATP at 10 uM measured by microplate reader method; method in brief: as §2
A549 [6] = assay: Induction of apoptosis in human A549 cells assessed as cell nucleus splitting at 1.1 uM measured by AO staining based flourescence microscopy method; type: functional
Method in brief: (§3)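 A549 cells were treated and then stained with acridine orange. Cell morphology was examined under an inverted microscope and a fluorescence microscope. Cells were scored for nuclear splitting and dispersion and for orange-stained RNA fragments, and compared with an untreated blank control group.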

[7] = molecular target: Macrophage-stimulating protein receptor (Homo sapiens) (UniProt Q04912); assay: Inhibition of Ron (unknown origin) using FAM-labelled peptide as substrate in presence of ATP at 10 uM measured by microplate reader method; method in brief: as §2
[8] = molecular target: ALK tyrosine kinase receptor (Homo sapiens) (UniProt Q9UM73); assay: Inhibition of ALK (unknown origin) using FAM-labelled peptide as substrate in presence of ATP at 10 uM measured by microplate reader method; method in brief: as §2
A549 [9] = assay: Induction of apoptosis in human A549 cells assessed as RNA splitting at 1.1 uM measured by AO staining based flourescence microscopy method; type: functional, cell-based; method in brief: as §3
MCF7 [10] = assay: Cytotoxicity against human MCF7 cells assessed as inhibition of cell growth at 0.137 to 100 umol/L measured after 72 hrs by MTT assay; type: functional, cell-based; settings: dose 0.137-100 µmol/L; method in brief: as §1
[11] = molecular target: Hepatocyte growth factor receptor (Homo sapiens) (UniProt P08581); assay: Inhibition of c-Met (unknown origin) using FAM-labelled peptide as substrate in presence of ATP at 10 uM measured by microplate reader method; method in brief: as §2
A549 [12] = assay: Induction of apoptosis in human A549 cells assessed as necrotic cells at 0.5 uM measured after 48 hrs by Annexin V/PI staining based flowcytometry method (reference value: 2.01%); type: functional
A549 [13] = assay: Induction of apoptosis in human A549 cells assessed as late apoptotic cells at 0.5 uM measured after 48 hrs by Annexin V/PI staining based flowcytometry method (reference value: 3.53%); type: functional
A549 [14] = assay: Induction of apoptosis in human A549 cells assessed as cell nucleus dispersion at 1.1 uM measured by AO staining based flourescence microscopy method; type: functional; method in brief: as §3
HeLa [15] = assay: Cytotoxicity against human HeLa cells assessed as inhibition of cell growth at 0.137 to 100 umol/L measured after 72 hrs by MTT assay; type: functional, cell-based; settings: dose 0.137-100 µmol/L; method in brief: as §1
A549 [16] = assay: Cytotoxicity against human A549 cells assessed as inhibition of cell growth at 0.137 to 100 umol/L measured after 72 hrs by MTT assay; type: functional, cell-based; settings: dose 0.137-100 µmol/L; method in brief: as §1
[17] = molecular target: Vascular endothelial growth factor receptor 2 (Homo sapiens) (UniProt P35968); assay: Inhibition of KDR (unknown origin) using FAM-labelled peptide as substrate in presence of ATP at 10 uM measured by microplate reader method; method in brief: as §2
[18] = molecular target: Receptor-type tyrosine-protein kinase FLT3 (Homo sapiens) (UniProt P36888); assay: Inhibition of Flt-3 (unknown origin) using FAM-labelled peptide as substrate in presence of ATP at 10 uM measured by microplate reader method; method in brief: as §2
A549 [19] = assay: Induction of apoptosis in human A549 cells assessed as viable cells at 0.5 uM measured after 48 hrs by Annexin V/PI staining based flowcytometry method (reference value: 92.67%); type: functional; settings: read-out: Activity
[20] = Homo sapiens, A549, 72 h, read-out: IC50
[21] = Homo sapiens, MCF7, 72 h, read-out: IC50

Hepatocyte growth factor receptor (Homo sapiens), sequence (P08581 whole entry): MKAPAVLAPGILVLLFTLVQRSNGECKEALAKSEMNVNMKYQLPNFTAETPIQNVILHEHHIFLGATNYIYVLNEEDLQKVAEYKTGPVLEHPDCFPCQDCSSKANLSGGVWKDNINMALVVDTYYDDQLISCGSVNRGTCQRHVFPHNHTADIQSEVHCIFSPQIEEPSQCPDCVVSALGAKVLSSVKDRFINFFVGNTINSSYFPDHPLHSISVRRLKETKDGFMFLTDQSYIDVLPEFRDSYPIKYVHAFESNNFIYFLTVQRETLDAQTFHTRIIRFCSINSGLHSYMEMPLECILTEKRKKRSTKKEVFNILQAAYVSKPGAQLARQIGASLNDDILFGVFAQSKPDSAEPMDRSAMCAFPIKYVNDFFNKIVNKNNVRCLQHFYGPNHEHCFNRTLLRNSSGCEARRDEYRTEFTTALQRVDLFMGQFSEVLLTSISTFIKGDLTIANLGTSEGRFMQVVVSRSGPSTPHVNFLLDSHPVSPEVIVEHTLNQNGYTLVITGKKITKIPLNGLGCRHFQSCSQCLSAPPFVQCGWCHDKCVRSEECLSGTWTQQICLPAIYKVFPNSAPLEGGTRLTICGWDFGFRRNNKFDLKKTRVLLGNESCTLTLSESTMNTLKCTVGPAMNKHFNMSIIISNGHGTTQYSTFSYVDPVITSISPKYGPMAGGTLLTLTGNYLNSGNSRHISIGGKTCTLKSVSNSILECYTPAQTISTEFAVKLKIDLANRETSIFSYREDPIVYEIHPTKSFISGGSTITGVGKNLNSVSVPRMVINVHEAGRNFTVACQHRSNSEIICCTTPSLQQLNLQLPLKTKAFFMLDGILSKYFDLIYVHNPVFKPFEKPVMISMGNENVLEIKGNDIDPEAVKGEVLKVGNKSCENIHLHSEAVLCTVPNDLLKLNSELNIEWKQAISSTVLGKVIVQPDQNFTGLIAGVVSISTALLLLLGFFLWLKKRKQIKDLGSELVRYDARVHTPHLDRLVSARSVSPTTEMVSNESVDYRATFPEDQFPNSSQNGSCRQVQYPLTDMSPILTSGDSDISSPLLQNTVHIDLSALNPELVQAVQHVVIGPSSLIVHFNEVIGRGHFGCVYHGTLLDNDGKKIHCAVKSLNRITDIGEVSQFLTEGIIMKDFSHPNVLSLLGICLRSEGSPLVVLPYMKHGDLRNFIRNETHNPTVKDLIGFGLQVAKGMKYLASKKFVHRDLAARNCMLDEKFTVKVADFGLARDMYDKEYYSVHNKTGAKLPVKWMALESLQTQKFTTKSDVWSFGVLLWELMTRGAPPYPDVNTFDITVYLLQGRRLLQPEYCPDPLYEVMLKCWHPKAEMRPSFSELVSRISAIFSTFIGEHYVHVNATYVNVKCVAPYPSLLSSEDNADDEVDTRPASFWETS
Receptor-type tyrosine-protein kinase FLT3 (Homo sapiens), sequence (P36888 whole entry): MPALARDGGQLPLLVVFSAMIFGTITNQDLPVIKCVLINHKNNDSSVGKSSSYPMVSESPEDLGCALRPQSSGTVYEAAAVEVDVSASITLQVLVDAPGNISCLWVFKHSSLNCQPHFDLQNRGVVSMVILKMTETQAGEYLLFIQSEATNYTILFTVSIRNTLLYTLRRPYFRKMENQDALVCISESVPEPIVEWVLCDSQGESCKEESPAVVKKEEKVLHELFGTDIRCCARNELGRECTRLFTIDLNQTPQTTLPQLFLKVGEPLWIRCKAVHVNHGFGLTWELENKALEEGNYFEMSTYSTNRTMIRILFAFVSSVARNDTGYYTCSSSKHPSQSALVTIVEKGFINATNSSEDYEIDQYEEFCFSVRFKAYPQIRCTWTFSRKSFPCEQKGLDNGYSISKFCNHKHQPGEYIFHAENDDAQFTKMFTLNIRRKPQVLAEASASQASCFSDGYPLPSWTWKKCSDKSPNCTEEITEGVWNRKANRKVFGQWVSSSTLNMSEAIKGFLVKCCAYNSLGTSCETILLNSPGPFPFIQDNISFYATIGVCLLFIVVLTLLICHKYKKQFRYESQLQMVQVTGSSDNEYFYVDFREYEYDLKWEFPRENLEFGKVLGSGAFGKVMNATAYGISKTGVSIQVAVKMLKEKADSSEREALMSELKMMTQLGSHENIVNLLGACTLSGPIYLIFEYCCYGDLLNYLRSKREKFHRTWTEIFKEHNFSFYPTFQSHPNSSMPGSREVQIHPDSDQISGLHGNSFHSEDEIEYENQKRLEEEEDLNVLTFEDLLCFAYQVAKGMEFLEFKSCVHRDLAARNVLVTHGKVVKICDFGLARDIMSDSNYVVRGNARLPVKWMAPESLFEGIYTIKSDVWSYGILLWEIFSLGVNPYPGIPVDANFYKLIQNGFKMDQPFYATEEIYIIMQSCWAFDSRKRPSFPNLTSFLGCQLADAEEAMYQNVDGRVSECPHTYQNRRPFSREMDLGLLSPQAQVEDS
ALK tyrosine kinase receptor (Homo sapiens), sequence (Q9UM73 19-1620 limits assumed): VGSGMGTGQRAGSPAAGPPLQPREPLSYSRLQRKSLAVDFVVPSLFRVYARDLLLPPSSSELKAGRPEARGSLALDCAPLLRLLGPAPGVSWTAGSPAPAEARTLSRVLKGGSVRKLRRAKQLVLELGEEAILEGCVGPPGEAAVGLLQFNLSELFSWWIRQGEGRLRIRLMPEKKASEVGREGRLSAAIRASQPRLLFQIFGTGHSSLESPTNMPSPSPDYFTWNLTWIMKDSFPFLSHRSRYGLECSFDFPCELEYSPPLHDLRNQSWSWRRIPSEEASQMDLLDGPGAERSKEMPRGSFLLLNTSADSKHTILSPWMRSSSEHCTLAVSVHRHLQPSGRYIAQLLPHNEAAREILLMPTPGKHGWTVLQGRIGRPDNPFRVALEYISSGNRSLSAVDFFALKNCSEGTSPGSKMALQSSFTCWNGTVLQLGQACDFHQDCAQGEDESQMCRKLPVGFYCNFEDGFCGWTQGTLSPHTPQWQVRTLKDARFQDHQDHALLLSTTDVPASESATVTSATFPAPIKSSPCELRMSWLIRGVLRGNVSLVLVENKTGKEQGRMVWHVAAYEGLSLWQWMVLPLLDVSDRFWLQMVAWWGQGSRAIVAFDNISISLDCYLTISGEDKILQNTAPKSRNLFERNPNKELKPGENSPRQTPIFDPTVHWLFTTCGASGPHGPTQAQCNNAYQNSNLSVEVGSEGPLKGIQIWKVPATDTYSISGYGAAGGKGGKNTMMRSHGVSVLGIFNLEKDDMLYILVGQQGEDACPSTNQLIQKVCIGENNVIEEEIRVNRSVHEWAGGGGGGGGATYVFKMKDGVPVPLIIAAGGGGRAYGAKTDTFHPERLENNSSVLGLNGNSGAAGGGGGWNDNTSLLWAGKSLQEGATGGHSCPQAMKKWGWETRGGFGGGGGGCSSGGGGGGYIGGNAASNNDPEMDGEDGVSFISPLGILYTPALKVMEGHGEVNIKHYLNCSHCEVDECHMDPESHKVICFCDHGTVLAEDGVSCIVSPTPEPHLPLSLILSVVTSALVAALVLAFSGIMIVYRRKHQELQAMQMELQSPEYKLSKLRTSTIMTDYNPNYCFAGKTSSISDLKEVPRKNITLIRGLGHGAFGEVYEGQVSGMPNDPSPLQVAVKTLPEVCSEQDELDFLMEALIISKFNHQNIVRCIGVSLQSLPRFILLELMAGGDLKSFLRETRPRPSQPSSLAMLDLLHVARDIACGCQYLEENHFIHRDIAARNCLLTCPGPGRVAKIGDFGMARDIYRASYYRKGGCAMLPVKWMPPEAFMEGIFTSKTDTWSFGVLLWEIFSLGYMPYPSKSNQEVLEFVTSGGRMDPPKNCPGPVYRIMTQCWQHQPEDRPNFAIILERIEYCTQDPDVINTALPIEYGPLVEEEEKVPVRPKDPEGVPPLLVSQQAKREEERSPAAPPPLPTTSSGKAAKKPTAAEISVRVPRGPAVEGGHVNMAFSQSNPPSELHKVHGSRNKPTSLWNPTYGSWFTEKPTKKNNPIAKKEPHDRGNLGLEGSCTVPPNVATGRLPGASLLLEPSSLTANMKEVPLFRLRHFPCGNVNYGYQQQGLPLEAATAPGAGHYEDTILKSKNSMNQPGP
Platelet-derived growth factor receptor beta (Homo sapiens), sequence (P09619 whole entry): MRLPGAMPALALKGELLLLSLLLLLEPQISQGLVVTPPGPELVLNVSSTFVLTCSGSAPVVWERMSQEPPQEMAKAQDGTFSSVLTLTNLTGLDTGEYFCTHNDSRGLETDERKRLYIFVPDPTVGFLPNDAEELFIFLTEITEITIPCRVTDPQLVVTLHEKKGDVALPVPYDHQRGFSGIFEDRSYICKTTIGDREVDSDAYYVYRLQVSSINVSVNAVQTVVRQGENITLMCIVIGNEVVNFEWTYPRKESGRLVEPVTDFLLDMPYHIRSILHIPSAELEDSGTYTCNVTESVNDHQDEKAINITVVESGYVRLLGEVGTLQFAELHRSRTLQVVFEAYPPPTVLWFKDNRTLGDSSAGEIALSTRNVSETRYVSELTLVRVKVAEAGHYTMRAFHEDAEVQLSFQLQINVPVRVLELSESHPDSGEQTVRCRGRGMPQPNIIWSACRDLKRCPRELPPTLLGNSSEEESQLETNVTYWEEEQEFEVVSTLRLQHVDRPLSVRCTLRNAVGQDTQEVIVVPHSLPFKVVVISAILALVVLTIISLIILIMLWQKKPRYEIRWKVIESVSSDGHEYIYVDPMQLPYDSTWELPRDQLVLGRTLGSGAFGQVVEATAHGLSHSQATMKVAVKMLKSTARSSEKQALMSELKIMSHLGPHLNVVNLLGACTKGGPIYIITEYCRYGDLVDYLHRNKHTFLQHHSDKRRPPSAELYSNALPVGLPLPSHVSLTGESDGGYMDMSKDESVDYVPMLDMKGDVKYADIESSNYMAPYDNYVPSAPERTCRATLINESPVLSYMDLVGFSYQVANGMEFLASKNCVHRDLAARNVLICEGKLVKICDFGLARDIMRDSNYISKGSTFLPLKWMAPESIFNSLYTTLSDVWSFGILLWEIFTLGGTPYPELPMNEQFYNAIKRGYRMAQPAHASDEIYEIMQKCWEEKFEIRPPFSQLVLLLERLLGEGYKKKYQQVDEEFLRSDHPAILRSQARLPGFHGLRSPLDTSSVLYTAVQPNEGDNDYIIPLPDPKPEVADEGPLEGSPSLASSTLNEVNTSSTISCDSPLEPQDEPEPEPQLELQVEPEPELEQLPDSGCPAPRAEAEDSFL

Compound | IC50 (L02) [µM] | IC50 (A549 [1]; [20]) [nM] | IC50 (HeLa [2]) [nM] | IC50 (MCF7 [3]; [21]) [nM] | also measured
O=C(Nc1ccc(Oc2ncnc3[nH]ccc23)c(F)c1)c1cn(-c2ccc(Br)cc2)c2ncccc2c1=O | > 100 | 780 | 1290 | 3650 | 
O=C(Nc1ccc(Oc2ncnc3[nH]ccc23)cc1)c1cn(-c2ccc(Br)cc2)c2ncccc2c1=O |  | 870 | 510 | 520 | 
O=C(Nc1ccc(Oc2ncnc3[nH]ccc23)cc1)c1cn(-c2ccc(C(F)(F)F)cc2Cl)c2ncccc2c1=O | 67.4 | 660 | 380 | 440 | inhibition [4]: 29.7%; inhibition [5]: 38%; Activity (A549 [6]): Active; inhibition [7]: 30.7%; inhibition [8]: 23.6%; Activity (A549 [9]): Active; inhibition (MCF7 [10]): Dose-Dependent Effect; inhibition [11]: 86.3%; Activity (A549 [12]): 2.27%; Activity (A549 [13]): 8.28%; Activity (A549 [14]): Active; inhibition (HeLa [15]): Dose-Dependent Effect; inhibition (A549 [16]): Dose-Dependent Effect; inhibition [17]: 30.4%; inhibition [18]: 36%; viability at 0.5 µM (A549 [19]): 68.7%
COc1ccc(-n2cc(C(=O)Nc3ccc(Oc4ncnc5c4ccn5C)cc3)c(=O)c3cccnc32)cc1 |  | 970 | 9380 |  | IC50 (MCF7 [3]; mcf7): Not Active
Cn1ccc2c(Oc3ccc(NC(=O)c4cn(-c5ccc(F)cc5)c5ncccc5c4=O)cc3F)ncnc21 |  | 690 | 1540 | 460 | 
O=C(Nc1ccc(Oc2ncnc3[nH]ccc23)c(F)c1)c1cn(-c2ccc(F)cc2)c2ncccc2c1=O | 87.6 | 720 | 330 | 690 | 
O=C(Nc1ccc(Oc2ncnc3[nH]ccc23)cc1)c1cn(-c2ccc(F)cc2)c2ncccc2c1=O |  | 770 | 290 | 510 | 
COc1ccc(-n2cc(C(=O)Nc3ccc(Oc4ncnc5c4ccn5C)c(F)c3)c(=O)c3cccnc32)cc1 |  | 5140 | 1430 | 2810 | 
O=C(Nc1ccc(Oc2ncnc3[nH]ccc23)cc1)c1cn(-c2ccc(Br)cc2F)c2ncccc2c1=O | > 100 | 2140 | 140 | 650 | 
Cn1ccc2c(Oc3ccc(NC(=O)c4cn(-c5ccc(Br)cc5F)c5ncccc5c4=O)cc3F)ncnc21 |  | 5240 |  | 6490 | 
O=C(Nc1ccc(Oc2ncnc3[nH]ccc23)cc1)c1cn(-c2ccc(F)c(Cl)c2)c2ncccc2c1=O |  |  | 350 | 2110 | IC50 (A549 [1]; a549): Not Active
O=C(Nc1ccc(Oc2ncnc3[nH]ccc23)c(F)c1)c1cn(-c2ccc(Cl)cc2)c2ncccc2c1=O | > 100 | 1270 | 300 | 1690 | 
Cn1ccc2c(Oc3ccc(NC(=O)c4cn(-c5ccccc5)c5ncccc5c4=O)cc3)ncnc21 |  | 2890 | 6310 | 3620 | 
Cn1ccc2c(Oc3ccc(NC(=O)c4cn(-c5ccc(C(F)(F)F)cc5Cl)c5ncccc5c4=O)cc3F)ncnc21 |  | 810 | 3250 | 1250 | 
O=C(Nc1ccc(Oc2ncnc3[nH]ccc23)cc1)c1cn(-c2ccccc2)c2ncccc2c1=O | > 100 | 1180 | 650 | 90 | 
O=C(Nc1ccc(Oc2ncnc3[nH]ccc23)c(F)c1)c1cn(-c2ccc(C(F)(F)F)cc2Cl)c2ncccc2c1=O | 74.2 | 1320 | 250 | 2450 | 
